Measurements: ChEMBL document CHEMBL4689842, “EUbOPEN Chemogenomics Library wave 1” (2021)
Several values for one entry are separate records, joined by “and”; a condition that tells them apart may be missing. Equal entries are not always repeated.

Tested on: Fibroblast
Assay: Multiplex assay against human fibroblast
Type: toxicity, cell-based
Summary of the method: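 Live cells carried four stains from seeding: Hoechst33342, BioTracker Green Microtubule Cytoskeleton Dye, MitoTracker Red and Annexin V Alexa Fluor 680. They were imaged on a CQ1 microscope at 37°C and 5% CO2 after compound addition. Using CellPathfinder machine-learning gating, cells were split into Hoechst high-intensity objects or normal cells, normal cells into healthy, pyknosed or fragmented nuclei, and pyknosed cells into mitotic or apoptotic; tubulin, mitochondrial-mass and membrane-permeability phenotypes are per cents of healthy-nucleus cells.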

[1] = 12 h, 1 µM, compound concentration 1 uM, replicate 1
[2] = 12 h, 1 µM, compound concentration 1 uM, replicate 2
[3] = 12 h, 10 µM, compound concentration 10 uM, replicate 1
[4] = 12 h, 10 µM, compound concentration 10 uM, replicate 2
[5] = 24 h, 1 µM, compound concentration 1 uM, replicate 1
[6] = 24 h, 1 µM, compound concentration 1 uM, replicate 2
[7] = 24 h, 10 µM, compound concentration 10 uM, replicate 1
[8] = 24 h, 10 µM, compound concentration 10 uM, replicate 2
[9] = 48 h, 10 µM, compound concentration 10 uM, replicate 1
[10] = 48 h, 10 µM, compound concentration 10 uM, replicate 2

Structure (SMILES): Cc1c(Nc2ccc(S(=O)(=O)N3CCN(C)CC3)cc2F)nc2ccc(-c3cnn(C4CC4)c3)cn2c1=O
- Population Apoptotic (%) [1]: 66%
- Population Fragmented Nuclei (%) [1]: 29%
- Population Healthy Nuclei (%) [1]: 57%
- Population Hoechst High Intensity Objects (%) [1]: 11%
- Population Membrane Permeable-Phenotype (%) [1]: 9%
- Population Mitochondria Different-Phenotype (%) [1]: 4%
- Population Mitotic Cells (%) [1]: 33%
- Population Normal (%) [1]: 88%
- Population Pyknosed Nuclei (%) [1]: 12%
- Population Tubulin-Different-Phenotype (%) [1]: 4%
- Total Cell Count [1]: 222
- Population Apoptotic (%) [2]: 50%
- Population Fragmented Nuclei (%) [2]: 49%
- Population Healthy Nuclei (%) [2]: 40%
- Population Hoechst High Intensity Objects (%) [2]: 24%
- Population Membrane Permeable-Phenotype (%) [2]: 0%
- Population Mitochondria Different-Phenotype (%) [2]: 0%
- Population Mitotic Cells (%) [2]: 50%
- Population Normal (%) [2]: 75%
- Population Pyknosed Nuclei (%) [2]: 10%
- Population Tubulin-Different-Phenotype (%) [2]: 0%
- Total Cell Count [2]: 73
- Population Apoptotic (%) [3]: 67% and 50%
- Population Fragmented Nuclei (%) [3]: 32% and 29%
- Population Healthy Nuclei (%) [3]: 39% and 54%
- Population Hoechst High Intensity Objects (%) [3]: 45% and 41%
- Population Membrane Permeable-Phenotype (%) [3]: 19% and 13%
- Population Mitochondria Different-Phenotype (%) [3]: 3% and 4%
- Population Mitotic Cells (%) [3]: 32% and 50%
- Population Normal (%) [3]: 54% and 58%
- Population Pyknosed Nuclei (%) [3]: 27% and 16%
- Population Tubulin-Different-Phenotype (%) [3]: 30% and 20%
- Total Cell Count [3]: 373 and 542
- Population Apoptotic (%) [4]: 78% and 64%
- Population Fragmented Nuclei (%) [4]: 34% and 56%
- Population Healthy Nuclei (%) [4]: 42%
- Population Hoechst High Intensity Objects (%) [4]: 79% and 58%
- Population Membrane Permeable-Phenotype (%) [4]: 11% and 8%
- Population Mitotic Cells (%) [4]: 21% and 35%
- Population Normal (%) [4]: 20% and 41%
- Population Tubulin-Different-Phenotype (%) [4]: 6% and 8%
- Population Apoptotic (%) [5]: 85%
- Population Fragmented Nuclei (%) [5]: 26%
- Population Healthy Nuclei (%) [5]: 60%
- Population Hoechst High Intensity Objects (%) [5]: 12%
- Population Membrane Permeable-Phenotype (%) [5]: 5%
- Population Mitochondria Different-Phenotype (%) [5]: 2%
- Population Mitotic Cells (%) [5]: 14%
- Population Normal (%) [5]: 87%
- Population Pyknosed Nuclei (%) [5]: 13%
- Population Tubulin-Different-Phenotype (%) [5]: 4%
- Total Cell Count [5]: 230
- Population Apoptotic (%) [6]: 80%
- Population Fragmented Nuclei (%) [6]: 58%
- Population Healthy Nuclei (%) [6]: 34%
- Population Hoechst High Intensity Objects (%) [6]: 20%
- Population Membrane Permeable-Phenotype (%) [6]: 8%
- Population Mitochondria Different-Phenotype (%) [6]: 12%
- Population Mitotic Cells (%) [6]: 20%
- Population Normal (%) [6]: 79%
- Population Pyknosed Nuclei (%) [6]: 6%
- Population Tubulin-Different-Phenotype (%) [6]: 8%
- Total Cell Count [6]: 91
- Population Apoptotic (%) [7]: 46% and 54%
- Population Fragmented Nuclei (%) [7]: 40% and 29%
- Population Healthy Nuclei (%) [7]: 46% and 57%
- Population Hoechst High Intensity Objects (%) [7]: 42% and 34%
- Population Membrane Permeable-Phenotype (%) [7]: 21%
- Population Mitotic Cells (%) [7]: 53% and 45%
- Population Normal (%) [7]: 57% and 65%
- Population Pyknosed Nuclei (%) [7]: 13%
- Population Tubulin-Different-Phenotype (%) [7]: 37% and 21%
- Total Cell Count [7]: 395 and 524
- Population Apoptotic (%) [8]: 60% and 68%
- Population Fragmented Nuclei (%) [8]: 58% and 33%
- Population Healthy Nuclei (%) [8]: 37% and 44%
- Population Hoechst High Intensity Objects (%) [8]: 58% and 77%
- Population Membrane Permeable-Phenotype (%) [8]: 13% and 9%
- Population Mitochondria Different-Phenotype (%) [8]: 23% and 0%
- Population Mitotic Cells (%) [8]: 40% and 31%
- Population Normal (%) [8]: 41% and 22%
- Population Apoptotic (%) [9]: 57%
- Population Fragmented Nuclei (%) [9]: 39%
- Population Healthy Nuclei (%) [9]: 47%
- Population Hoechst High Intensity Objects (%) [9]: 43%
- Population Membrane Permeable-Phenotype (%) [9]: 14%
- Population Mitochondria Different-Phenotype (%) [9]: 1%
- Population Mitotic Cells (%) [9]: 42%
- Population Normal (%) [9]: 56%
- Population Pyknosed Nuclei (%) [9]: 13%
- Population Tubulin-Different-Phenotype (%) [9]: 31%
- Total Cell Count [9]: 344
- Population Apoptotic (%) [10]: 60%
- Population Healthy Nuclei (%) [10]: 57%
- Population Hoechst High Intensity Objects (%) [10]: 19%
- Population Membrane Permeable-Phenotype (%) [10]: 16%
- Population Mitotic Cells (%) [10]: 40%
- Population Normal (%) [10]: 80%
- Population Pyknosed Nuclei (%) [10]: 3%
- Population Tubulin-Different-Phenotype (%) [10]: 24%
- Total Cell Count [10]: 159
